Peptide text beside a SMILES is read from it.
Legend:
Assay type in all cases: cell-based, human
[1] = system: PDO-K (ICC patient-derived organoid); assay: Drug sensitivity experiment of organoids; details: by IC50, 24 h, CellTiter-Glo; for overall sensitivity of the three PDOs: overall across PDO-K, PDO-S and PDO-L
[2] = system: PDO-S (ICC patient-derived organoid); assay: Drug sensitivity experiment of organoids; details: by IC50, 24 h, CellTiter-Glo
HIBEpiC cells = assay: Membrane potential; details: 1 x 10^5 cells/mL, peptide 2.5, 5, 10, 20 µM, 1 h
Outline: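 A cell suspension at 1 × 10^5 cells/mL was incubated 1 h with peptide at 0 (control), 2.5, 5, 10 or 20 µM. The mixture was then loaded into a folded capillary cell, and zeta potential was read on a NanoZetasizer.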

[3] = system: PDO-L (ICC patient-derived organoid); assay: Drug sensitivity experiment of organoids; details: by IC50, 24 h, CellTiter-Glo

| SMILES | overall sensitivity of the three PDOs [1] | rank of therapeutic effect among the drugs, PDO-S [2] | change of zeta potential of normal cells after peptide treatment (HIBEpiC cells) | rank of therapeutic effect among the drugs, PDO-K [1] | rank of therapeutic effect among the drugs, PDO-L [3] |
| --- | --- | --- | --- | --- | --- |
| CNC(=O)c1cc(Oc2ccc(NC(=O)Nc3ccc(Cl)c(C(F)(F)F)c3)cc2)ccn1 [Sorafenib, reference compound] | lowest sensitivity |  |  |  |  |
| Nc1ccn([C@@H]2O[C@H](CO)[C@@H](O)C2(F)F)c(=O)n1 [Gemcitabine] |  | most effective |  |  |  |
| CC(C)C[C@H](NC(=O)[C@H](CC(C)C)NC(=O)[C@H](CCCCN)NC(=O)[C@H](CCCCN)NC(=O)[C@H](CC(C)C)NC(=O)[C@H](CC(C)C)NC(=O)[C@H](CCCCN)NC(=O)[C@H](CCCCN)NC(=O)[C@H](CC(C)C)NC(=O)[C@H](CC(C)C)NC(=O)[C@H](CCCCN)NC(=O)[C@H](CCCCN)NC(=O)[C@H](CC(C)C)NC(=O)[C@@H](N)CC(C)C)C(N)=O [KL-8] (H-LLKKLLKKLLKKLL-NH2) | highest sensitivity |  | no statistically significant changes | best therapeutic effect | best therapeutic effect |

Reference: publication PMC12217639 (Scientific Reports, 2025)
